As a reminder, the IC50 is the concentration at which inhibition is half-maximal. A lower IC50 goes with inhibition by little substance.

One assay has as its system HeLa. In words: Cytotoxicity against human HeLa cells after 72 hrs by MTT assay. Format: functional, cell-based. (In general: Tetrazolium assays rely on reduction of a dye to a coloured formazan, in cell work by metabolically active cells.)
The test system of assay [1] is 3Y1 cell line. In words: Induction of morphological changes in rat 3Y1 cells assessed as cell rounding at 1.7 uM after 6 hrs. Type of assay: functional, cell-based. A digest of the protocol:
(§1)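 3Y1 cells exposed to 1.7 μM; cell rounding scored at 6 h, proportion of dead cells estimated within 24 h.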

A short description of assay [2]: Induction of morphological changes in rat 3Y1 cells assessed as cell death at 1.7 uM after 24 hrs.
The test system of assay [3] is 3Y1 cell line. In words: Induction of morphological changes in rat 3Y1 cells assessed as cell shrinkage at 86 nM after 6 hrs by phase contrast microscopy. Type of assay: functional, cell-based. The method in brief: (§2)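 Rat 3Y1 cells exposed to 86 nM; nucleoli (shrinkage or loss) and filopodial development inspected at 6 h.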
In assay [4] the test system is 3Y1 cell line. In words: Induction of morphological changes in rat 3Y1 cells assessed as disappearance of nucleoli at 86 nM after 6 hrs by phase contrast microscopy. Format: functional, cell-based. The method in brief: as §2
The subject of a further assay is P388. Description: Cytotoxicity against mouse P388 cells after 72 hrs by MTT assay. Format: functional, cell-based. Particulars: P388, 72 h.
The subject of assay [5] is 3Y1 cell line. In words: Induction of morphological changes in rat 3Y1 cells assessed as filopodial development. Type of assay: functional, cell-based. A digest of the protocol:
as §2

Assay [6] in a line: Cytotoxicity against rat 3Y1 cells after 72 hrs by MTT assay. The conditions noted are these: 3Y1, 72 h. Format: functional, cell-based.
For assay [7], the system named is 3Y1 cell line. In words: Induction of morphological changes in rat 3Y1 cells assessed as increase in dead cell number after 12 hrs by light microscopy. Format: functional, cell-based. A digest of the protocol: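 3Y1 cells kept under continued exposure; cellular boundaries and dead-cell numbers inspected at 12 h and followed to day five under a light microscope.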

For the next assay, the system named is 3Y1. Description: Induction of morphological changes in rat 3Y1 cells assessed as cell death at 1.7 uM after 24 hrs. Type of assay: functional, cell-based. A digest of the protocol:
as §1

The source made the active and inactive calls. The rule behind the calls is not given here.

For the compound `C/C=C(/C)C(=O)OC[C@H]1C2=C(C[C@H]3[C@H]4c5c(O)c(OC)c(C)c(O)c5[C@H](O)[C@@H]([C@H](O)N13)N4C)C(=O)C(C)=C(OC)C2=O` [RENIERAMYCIN J], the 50% inhibitory concentration (IC50) in the assay with HeLa is 12.3 nM; with P388, 0.53 nM; in [6] it was 5.3 nM. In addition, the result with 3Y1 cell line [1], in the assay on 3Y1 cell line [3], with 3Y1 cell line [4], in the assay on 3Y1 cell line [5], with 3Y1 cell line [7] and with 3Y1 was Active. Also, the Activity in [2] is listed as 90%.

Values taken from ChEMBL document CHEMBL1146584, “Renieramycin J, a highly cytotoxic tetrahydroisoquinoline alkaloid, from a marine sponge Neopetrosia sp” (J Nat Prod, 2003).
